Bioassay records as filed in PubChem.
LMPTP inh – blocks human LMPTP phosphatase; AID 651560; recombinant LMPTP-A, OMFP fluorogenic substrate, fluorescence intensity; P24666; 360,000 tested, 0.22% active; inhibition, % at 20 µM;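 active = compounds that cut the enzyme signal by at least half of the control window in the single-dose screen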
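Test system: LMPTP-A phosphatase enzyme. Amount: LMPTP-A at 0.625 nM final in the reaction. Reagent: OMFP substrate, 400 µM final. Times: 50 min at room temperature. Signal: endpoint fluorescence intensity from OMFP dephosphorylation. Read-out basis: % inhibition. Benchmarks: no-enzyme and uninhibited controls.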
Scp-1 inhibitor – inhibitors of human Scp-1 phosphatase | inhibition, % at 20 µM | 340,000 tested, 0.88% active | Recombinant Scp1, phosphopeptide, malachite green phosphate absorbance | Q9GZU7;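 active = inhibition above about 50% at 20 µM, limit read from the data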
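assay system = SCP-1 phosphatase catalytic domain, residues 76-261 | buffer or medium = 50 mM Tris acetate pH 5.5, 0.005% Tween-20, 10 mM MgCl2 | incubation = enzyme reaction 45 min at room temperature, colour 5 min, stabilisation 30 min | signal = Phosphate-binding colour reagent, absorbance read at 630 nm | measure = % inhibition at 20 µM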
STEP block – inhibitors of human striatal-enriched phosphatase STEP; P54829; recombinant STEP, OMFP fluorogenic substrate, fluorescence; inhibition, % at 20 µM; 360,000 tested, 0.25% active;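 active = inhibition at 20 µM, scaled per plate between control wells, above about 37%, limit read from the data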
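Measure: Control-normalized % inhibition with plate pattern correction | Test system: STEP phosphatase, cell-free reaction | Medium: pH 6.0 Bis-Tris with DTT and Tween 20 | Technique: Fluorescence, 480/540 nm | Times: Reaction 20 min, ambient temperature | Doses: Single compound dose of 20 µM, 1% DMSO final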
GRK2 aptamer HTS – blocks RNA aptamer binding to human GRK2; 330,000 tested, 0.59% active; bead flow cytometry, FAM-aptamer displacement from GRK2; inhibition of aptamer binding, % at 10 µM;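 active = inhibition of aptamer binding above 40%, roughly 3 SD of noise, on plates passing a quality check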;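 also: median bead fluorescence of bound FAM aptamer so fluorescent compounds give negative values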
Target sequence (P25098 whole entry, looked up): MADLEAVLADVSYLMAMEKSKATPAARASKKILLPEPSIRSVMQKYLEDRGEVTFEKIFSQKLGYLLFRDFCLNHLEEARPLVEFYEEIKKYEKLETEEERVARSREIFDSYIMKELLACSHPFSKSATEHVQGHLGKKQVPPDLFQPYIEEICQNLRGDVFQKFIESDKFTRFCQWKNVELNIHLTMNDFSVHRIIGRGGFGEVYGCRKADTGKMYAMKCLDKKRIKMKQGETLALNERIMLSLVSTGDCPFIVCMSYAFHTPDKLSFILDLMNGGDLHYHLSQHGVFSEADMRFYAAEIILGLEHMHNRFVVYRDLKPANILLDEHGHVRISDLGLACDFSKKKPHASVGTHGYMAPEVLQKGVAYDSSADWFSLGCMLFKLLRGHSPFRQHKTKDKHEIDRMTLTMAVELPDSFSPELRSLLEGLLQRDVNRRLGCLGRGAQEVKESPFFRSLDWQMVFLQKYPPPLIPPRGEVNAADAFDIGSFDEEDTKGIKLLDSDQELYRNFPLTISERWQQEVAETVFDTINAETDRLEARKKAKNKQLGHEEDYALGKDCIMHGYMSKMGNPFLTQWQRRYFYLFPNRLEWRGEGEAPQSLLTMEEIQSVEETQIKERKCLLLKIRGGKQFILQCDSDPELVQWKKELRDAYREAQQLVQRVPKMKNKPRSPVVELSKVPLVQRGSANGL
SUMO1-SIM PPI – modulators of human SUMO1-mediated protein-protein interactions. P63165. SUMO1 binding to a labelled peptide, TR-FRET, 1 h. inhibition, % at 20 µM. 360,000 tested, 0.33% active. AID 602429; in the data active = inhibition above about 37%
DNMT1 inh – inhibitors of human DNMT1 | 360,000 tested, 0.83% active | DNMT1 molecular beacon, Hinp1I cleavage, fluorescence | P26358 | inhibition (reported as % activation of signal), % at 10 µM | AID 588458; in the data active = inhibition above about 50%
Scp-1 conf – Scp-1 (human) inhibition, single-dose confirmed; shares compounds with Scp-1 inhibitor; recombinant SCP-1 catalytic domain, phosphate release, malachite green absorbance; inhibition, % at 20 µM; 2,500 tested, 61% active
Scp-1 MG ctr – colorimetric interference in Scp-1 counter-screen | shares compounds with Scp-1 inhibitor | Colorimetric interference counterscreen, malachite green absorbance 630 nm | apparent inhibition (interference), % at 20 µM | 2,500 tested, under 10 active | AID 540313;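 also: compounds added after enzyme reaction finished so only phosphate colour detection is probed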
Scp1 DSF – validation of human Scp-1 inhibitors by thermal shift binding. AID 540329. shares compounds with Scp-1 inhibitor. thermal shift relative to vanadate control, % at 40 µM. Recombinant SCP1, Sypro Orange thermal shift Tm. 1,500 tested, 25% active;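 active = substances whose mean melting-temperature shift, as a percentage of the reference inhibitor's shift, reaches about 5.3%, limit read from the data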
Of the large screens only hits and unclear results are named; the others gave an inactive call (follow-up assays come after a bar, where shown). In the library only some 2.1% were active in any assay of this set; here they are far more common.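 The calls were made as follows, unless noted: active = inhibition of at least 30% at 20 µM; inactive = the rest.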

N#Cc1ccc(C(=O)N2CCCCC2c2cc(C(=O)Nc3ccccc3Cl)no2)cc1 (stereo not given)	none (no result: Scp-1 inhibitor, GRK2 aptamer HTS)
O=C(NCC1COc2ccccc2O1)c1cccc(S(=O)(=O)N2CCN(c3ccccc3)CC2)c1 (stereo not given)	none (no result: GRK2 aptamer HTS)
COc1cccc(-c2nc3n(n2)CCc2ccccc2-3)c1	none (no result: Scp-1 inhibitor, GRK2 aptamer HTS)
O=C(O)c1ccccc1NC(=O)C1CCN(S(=O)(=O)c2ccc3c(c2)OCCO3)CC1	none (no result: Scp-1 inhibitor, GRK2 aptamer HTS)
CC(=O)Nc1cccc(NC(=O)C2CCCO2)c1 (stereo not given)	none (no result: Scp-1 inhibitor, GRK2 aptamer HTS)
C=Cc1ccc(CC2(C)C(=O)Nc3ccc(-c4cccnc4)cc32)cc1 (stereo not given)	none (no result: Scp-1 inhibitor, GRK2 aptamer HTS)
CCCCCC(=O)Nc1cccc(C2=NOC3(C2)C[C@@H](C(N)=O)N(C(=O)c2ccc(Cl)cc2)C3)c1 (stereo not given in full)	Scp-1 inhibitor 65.9 | Scp-1 conf inactive | Scp-1 MG ctr inactive
Cc1ccc(C(O)c2ncc(-c3ccc(F)cc3)[nH]2)cc1F (stereo not given)	none (no result: Scp-1 inhibitor, GRK2 aptamer HTS)
CCc1ccc(OCC(=O)NNC(=O)c2ccc(NC(=O)C3CC3)cc2)cc1	Scp-1 inhibitor 52 | Scp-1 conf 78 | Scp-1 MG ctr inactive | Scp1 DSF inactive
CCc1c(C2CC2)ncn1Cc1cccc(-c2ccccc2)c1	none (no result: Scp-1 inhibitor, STEP block, GRK2 aptamer HTS, DNMT1 inh)
O=C(Cc1ccccc1)Nc1cccc(-c2nc3ncccc3o2)c1	Scp-1 inhibitor 67.8 | Scp-1 conf inactive | Scp-1 MG ctr inactive
Cc1nn(-c2ccccc2)c(Cl)c1/C=N/NC(=O)c1cccc(S(=O)(=O)N2CCCC2)c1	Scp-1 inhibitor 94.3 | Scp-1 conf inactive | Scp-1 MG ctr inactive
Cc1noc(C)c1COc1ccccc1C(=O)N1CCN(S(=O)(=O)c2ccc(C(C)C)cc2)CC1	none (no result: Scp-1 inhibitor, GRK2 aptamer HTS)
CC[N+](CC)(CC)CCOc1ccc(/C=C/c2ccccc2)cc1	Scp-1 inhibitor 73.7 | Scp-1 conf 50.3 | Scp-1 MG ctr inactive | Scp1 DSF inactive
Cc1nc(N2CCOCC2)c2c(C)c(C(=O)Nc3ccccc3Cl)sc2n1	Scp-1 inhibitor 51 | Scp-1 conf inactive | Scp-1 MG ctr inactive
O=C(Nc1ccc(S(=O)(=O)NC2=NCCCCC2)cc1)c1cccc(S(=O)(=O)N2CCOCC2)c1	LMPTP inh 57, Scp-1 inhibitor 50 | Scp-1 conf inactive | Scp-1 MG ctr inactive
O=C(OCc1cc(=O)n2ccsc2n1)c1ccccc1O	Scp-1 inhibitor 53 | Scp-1 conf inactive | Scp-1 MG ctr inactive
CC(NC(=O)COC(=O)c1cccc(S(=O)(=O)N2CCCC2)c1)c1ccccc1 (stereo not given)	Scp-1 inhibitor 53 | Scp-1 conf inactive | Scp-1 MG ctr inactive
CC(=O)Nc1nnc(SCC(=O)Nc2ccc(N3CCOCC3)c(Cl)c2)s1	Scp-1 inhibitor 63 | Scp-1 conf inactive | Scp-1 MG ctr inactive
CCN(CC)S(=O)(=O)c1ccc(C(O)=C(C#N)c2nc3ccccc3n2C)cc1	none (no result: GRK2 aptamer HTS)
C#CCOCCOCCOCCNc1nc(N2CCN(C(=O)CCCCCCCCCCNC(=O)[C@H]([C@@H](C)CC)n3cc(CCCCCN)nn3)CC2)nc(N2CCN(C(=O)CCCCCCCCCCNC(=O)[C@@H]([C@H](C)CC)n3cc(CCCCCN)nn3)CC2)n1	none (no result: LMPTP inh, Scp-1 inhibitor, STEP block, SUMO1-SIM PPI, DNMT1 inh)
Cc1ccc([C@H]2N[C@]3(CCCN(Cc4ccc(Br)cc4)C3=O)[C@H]3C(=O)N(C)C(=O)[C@@H]23)cc1	none (no result: Scp-1 inhibitor, GRK2 aptamer HTS)
Cc1c(C(=O)O)sc2nc(/C=C/c3ccccc3OC(F)F)[nH]c(=O)c12	none
CC[N+]1=CN(c2ccccc2)C(C)=CC1(C)C	Scp-1 inhibitor 77.7 | Scp-1 conf 85.5 | Scp-1 MG ctr inactive | Scp1 DSF inactive
Cc1ccc2[nH]c3nc(N/N=C/c4cccc(O)c4)nnc3c2c1	none
CC(C)(C)OC(=O)C[C@H]1C/C=C\C[C@@H](CC(=O)N(CCO)Cc2ccccc2)C(=O)NC[C@@H](c2ccccc2)OC1=O	none (no result: GRK2 aptamer HTS)
